From ChEMBL document CHEMBL1140649, “Design, synthesis, and preliminary biological evaluation of a novel triazole analogue of ceramide” (Bioorg Med Chem Lett, 2007)
The source made the active and inactive calls. The calls are words filed in the database; no cut-off is given here.

Key:
Assay type in all cases: functional, cell-based
Conditions in all cases: Homo sapiens
HCT-116 = experiment: Cytotoxicity against HCT116 cells assessed as cell survival by SRB assay
K562 [1] = experiment: Cytotoxicity against K562 cells assessed as cell survival by MTT assay
Summary of the method: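 Suspension leukemia cells seeded, 24 h, then 48 h treatment with compounds diluted from ethanol stock into medium. MTT added (final 500 µg/ml), 3 h at 37 °C. Medium removed, formazan dissolved in DMSO, absorbance at 570 nm. Survival relative to solvent-treated controls; EC50 (concentration giving 50% survival) by non-linear regression; minimum of three experiments.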

NCI-H358 = experiment: Cytotoxicity against NCI-H358 cells assessed as cell survival by SRB assay
K562 [2] = experiment: Induction of apoptosis in K562 cells assessed as DNA fragmentation after 18 hrs by agarose gel electrophoresis
Summary of the method: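 Cells in 100-mm dishes exposed to various concentrations for 18 h. Lysed in 50 mM Tris-HCl pH 7.5, 20 mM EDTA, 1% NP-40 for 5 min at 4 °C. SDS added (final 1%) for 1 h at 56 °C, then proteinase K (final 2.5 µg/µl) for 2 h at 37 °C. DNA precipitated with ammonium acetate (final 5 M) and ethanol. 5 µg run on 2% agarose gel.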

CCCCCCCCCCCCC/C=C/[C@@H](O)[C@H](CO)n1cc(CCC)nn1
EC50 (HCT-116): 16 µM
EC50 (K562 [1]): 13 µM
EC50 (NCI-H358): 15.7 µM

CCCCCCCCCCCCCC[C@@H](O)[C@@H](O)[C@H](CO)n1cc(CCCCCC)nn1
EC50 (HCT-116): 12 µM
EC50 (K562 [1]): 12.6 µM
EC50 (NCI-H358): 13.7 µM

CCCCCCCCCCCCC/C=C/[C@@H](O)[C@H](CO)NC(C)=O
EC50 (HCT-116): 24.5 µM
EC50 (K562 [1]): 35.1 µM
EC50 (NCI-H358): 19.6 µM

CCCCCCCCCCCCCC[C@@H](O)[C@@H](O)[C@H](CO)n1cc(CCCCCCCCCCCCC)nn1
EC50 (HCT-116): > 50 µM
EC50 (K562 [1]): > 50 µM
EC50 (NCI-H358): > 50 µM

CCCCCCCCCCCCCC[C@@H](O)[C@@H](O)[C@H](CO)n1cc(CCC)nn1
EC50 (HCT-116): 13.9 µM
EC50 (K562 [1]): 14.9 µM
EC50 (NCI-H358): 13.2 µM

CCCCCCCCCCCCC/C=C/[C@@H](O)[C@H](CO)n1cc(CCCCCCCCCCCCC)nn1
EC50 (HCT-116): > 50 µM
EC50 (K562 [1]): > 50 µM
EC50 (NCI-H358): > 50 µM

CCCCCCCCCCCCC/C=C/[C@@H](O)[C@H](CO)n1cc(CCCCCCCCCCCCCCCCCCCCCCCC)nn1
EC50 (HCT-116): > 50 µM
EC50 (K562 [1]): > 50 µM
EC50 (NCI-H358): > 50 µM

CCCCCCCCCCCCCC[C@@H](O)[C@@H](O)[C@H](CO)n1cc(CCCC)nn1
Activity (K562 [2]): Active
EC50 (HCT-116): 12.9 µM
EC50 (K562 [1]): 14.5 µM
EC50 (NCI-H358): 12.9 µM

CCCCCCCCCCCCCCCCCCCCCCCCc1cn([C@@H](CO)[C@H](O)[C@H](O)CCCCCCCCCCCCCC)nn1
EC50 (HCT-116): > 50 µM
EC50 (K562 [1]): > 50 µM
EC50 (NCI-H358): > 50 µM

CCCCCCCCCCCCC/C=C/[C@@H](O)[C@H](CO)n1cc(CCCC)nn1
Activity (K562 [2]): Active
EC50 (HCT-116): 12.9 µM
EC50 (K562 [1]): 12.3 µM
EC50 (NCI-H358): 13.6 µM

CCCCCCCCCCCCC/C=C/[C@@H](O)[C@H](CO)n1cc(CCCCCC)nn1
EC50 (HCT-116): 12.5 µM
EC50 (K562 [1]): 8.2 µM
EC50 (NCI-H358): 12.8 µM
